Results taken from ChEMBL document CHEMBL2424580, “Radiosynthesis of N-(4-chloro-3-[(11)C]methoxyphenyl)-2-picolinamide ([(11)C]ML128) as a PET radiotracer for metabotropic glutamate receptor subtype 4 (mGlu4)” (Bioorg Med Chem, 2013).

Assays:
Thalamus [1] = test: Drug uptake in Sprague-Dawley rat thalamus at 24.1 MBq, iv measured within 20 mins by PET analysis; format: ADME, organism-based; conditions: in vivo
How it was run: (§1)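 Male Sprague Dawley rats (300–500 g) under isoflurane/nitrous oxide anesthesia, with radioligand given via tail-vein catheter in 10% ethanol/saline. Dynamic small-animal PET ran for 60 min from injection (frames 18×10″, 14×30″, 20×60″, 10×180″), followed by CT for anatomy and attenuation. Data were corrected for uniformity, scatter and attenuation and reconstructed by MLEM (30 iterations) to give regional time-activity curves.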

Striatum [2] = test: Drug uptake in Sprague-Dawley rat striatum at 24.1 MBq, iv measured within 20 mins by PET analysis; format: ADME, organism-based; conditions: in vivo; how it was run: as §1
Brain = test: Biodistribution in Sprague-Dawley rat brain at 27.4 to 48.1 MBq after 1 to 40 mins by gamma counting analysis; format: ADME, organism-based; conditions: in vivo
How it was run: (§2)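 Male Sprague Dawley rats (300–500 g) given the radioligand i.v. (27.4–48.1 MBq/animal) in 10% ethanol/saline. Three rats were sacrificed at each of 1, 5, 10, 20 and 40 min. Harvested tissues were weighed and gamma-counted. Counts were corrected for decay and injected activity and expressed as %ID/g tissue.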

[3] = Metabolic stability in Sprague-Dawley rat plasma assessed as intact compound level at 24.1 MBq, iv after 50 mins by gamma counting analysis; format: ADME, organism-based; conditions: read-out: Stability
[4] = Metabolic stability in Sprague-Dawley rat plasma assessed as intact compound level at 24.1 MBq, iv after 5 mins by gamma counting analysis; format: ADME, organism-based; conditions: read-out: Stability
How it was run: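 Femoral arterial blood was drawn from three rats at 5, 25 and 55 min after i.v. radioligand and centrifuged. Plasma was mixed 1:1 with acetonitrile and centrifuged to remove protein. The supernatant was loaded on a phenyl SPE cartridge and eluted with an acetonitrile–0.1% TFA/water gradient (0–100% acetonitrile) to separate intact tracer.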

Cerebellum [5] = test: Drug uptake in Sprague-Dawley rat cerebellum at 24.1 MBq, iv measured for 1 to 3 mins by PET analysis; format: ADME, organism-based; conditions: in vivo; how it was run: as §1
Blood = test: Biodistribution in Sprague-Dawley rat blood at 27.4 to 48.1 MBq after 1 to 40 mins by gamma counting analysis; format: ADME, organism-based; conditions: in vivo; how it was run: as §2
Muscle tissue = test: Biodistribution in Sprague-Dawley rat muscle at 27.4 to 48.1 MBq after 1 to 40 mins by gamma counting analysis; format: ADME, organism-based; conditions: in vivo; how it was run: as §2
Hippocampus [6] = test: Reduction in drug uptake in Sprague-Dawley rat hippocampus at 24.1 MBq, iv after 2 to 15 mins by PET analysis in presence of mGlu5 blocker MTEP hydrochloride; format: ADME, organism-based; conditions: in vivo
How it was run: (§3)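 MTEP·HCl (5 mg/kg, in sterile water) was injected into the tail vein 2 min before i.v. radioligand. Anesthetized rats were imaged by 60-min dynamic PET with CT attenuation correction and MLEM reconstruction. Uptake at 2–15 min was compared with control scans, and percent change was calculated per brain region.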

[7] = Reduction in drug uptake in Sprague-Dawley rat whole brain at 24.1 MBq, iv after 2 to 15 mins by PET analysis in presence of mGlu5 blocker MTEP hydrochloride; format: ADME, organism-based; conditions: in vivo; how it was run: as §3
Striatum [8] = test: Reduction in drug uptake in Sprague-Dawley rat striatum at 24.1 MBq, iv after 2 to 15 mins by PET analysis in presence of mGlu5 blocker MTEP hydrochloride; format: ADME, organism-based; conditions: in vivo; how it was run: as §3
Striatum [9] = test: Drug uptake in Sprague-Dawley rat striatum at 24.1 MBq, iv measured for 1 to 3 mins by PET analysis; format: ADME, organism-based; conditions: in vivo; how it was run: as §1
[10] = Drug uptake in Sprague-Dawley rat olfactory bulb at 24.1 MBq, iv measured within 20 mins by PET analysis; format: ADME, organism-based; conditions: in vivo; how it was run: as §1
Hippocampus [11] = test: Reduction in drug uptake in Sprague-Dawley rat hippocampus at 24.1 MBq, iv after 2 to 15 mins by PET analysis in presence of mGlu4 blocker N-(3-(Difluoromethoxy)phenyl)-2-picolinamide hydrochloride salt; format: ADME, organism-based; conditions: in vivo
How it was run: as §3, with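 “Rats were pretreated with the mGlu4 blocker (10 mg/kg i.p.,” for “MTEP·HCl (5 mg/kg,”, “10% ethanol/10% Tween-20 in” for “sterile”, “30” for “was injected into the tail vein 2”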

Liver = test: Biodistribution in Sprague-Dawley rat liver at 27.4 to 48.1 MBq after 1 to 40 mins by gamma counting analysis; format: ADME, organism-based; conditions: in vivo; how it was run: as §2
[12] = Reduction in drug uptake in Sprague-Dawley rat whole brain at 24.1 MBq, iv after 2 to 15 mins by PET analysis in presence of mGlu4 blocker N-(3-(Difluoromethoxy)phenyl)-2-picolinamide hydrochloride salt; format: ADME, organism-based; conditions: in vivo
How it was run: as §3, with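 “Rats were pretreated with the mGlu4 blocker (10 mg/kg i.p.,” for “MTEP·HCl (5 mg/kg,”, “10% ethanol/10% Tween-20 in” for “sterile”, “30” for “was injected into the tail vein 2”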

Cerebellum [13] = test: Drug uptake in Sprague-Dawley rat cerebellum at 24.1 MBq, iv measured within 20 mins by PET analysis; format: ADME, organism-based; conditions: in vivo; how it was run: as §1
Hippocampus [14] = test: Drug uptake in Sprague-Dawley rat hippocampus at 24.1 MBq, iv measured within 20 mins by PET analysis; format: ADME, organism-based; conditions: in vivo; how it was run: as §1
Thalamus [15] = test: Drug uptake in Sprague-Dawley rat thalamus at 24.1 MBq, iv measured for 1 to 3 mins by PET analysis; format: ADME, organism-based; conditions: in vivo; how it was run: as §1
Hippocampus [16] = test: Drug uptake in Sprague-Dawley rat hippocampus at 24.1 MBq, iv measured for 1 to 3 mins by PET analysis; format: ADME, organism-based; conditions: in vivo; how it was run: as §1
Striatum [17] = test: Reduction in drug uptake in Sprague-Dawley rat striatum at 24.1 MBq, iv after 2 to 15 mins by PET analysis in presence of mGlu4 blocker N-(3-(Difluoromethoxy)phenyl)-2-picolinamide hydrochloride salt; format: ADME, organism-based; conditions: in vivo
How it was run: as §3, with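 “Rats were pretreated with the mGlu4 blocker (10 mg/kg i.p.,” for “MTEP·HCl (5 mg/kg,”, “10% ethanol/10% Tween-20 in” for “sterile”, “30” for “was injected into the tail vein 2”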

Lung = test: Biodistribution in Sprague-Dawley rat lung at 27.4 to 48.1 MBq after 1 to 40 mins by gamma counting analysis; format: ADME, organism-based; conditions: in vivo; how it was run: as §2
[18] = Octanol-PBS buffer partition coefficient, log D of the compound at pH 7.4 by gamma counting analysis; format: physicochemical
How it was run: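 Radiotracer was partitioned between PBS and octanol by vortexing 2 min, then centrifuging at >8000 rpm for 2 min. Octanol was serially re-extracted into fresh PBS across six tube sets. Phases were gamma-counted with decay correction. logD = log(octanol activity × 10 / PBS activity).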

Cerebellum [19] = test: Reduction in drug uptake in Sprague-Dawley rat cerebellum at 24.1 MBq, iv after 2 to 15 mins by PET analysis in presence of mGlu4 blocker N-(3-(Difluoromethoxy)phenyl)-2-picolinamide hydrochloride salt; format: ADME, organism-based; conditions: in vivo
How it was run: as §3, with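 “Rats were pretreated with the mGlu4 blocker (10 mg/kg i.p.,” for “MTEP·HCl (5 mg/kg,”, “10% ethanol/10% Tween-20 in” for “sterile”, “30” for “was injected into the tail vein 2”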

Heart = test: Biodistribution in Sprague-Dawley rat heart at 27.4 to 48.1 MBq after 1 to 40 mins by gamma counting analysis; format: ADME, organism-based; conditions: in vivo; how it was run: as §2
[20] = Drug uptake in Sprague-Dawley rat olfactory bulb at 24.1 MBq, iv measured for 1 to 3 mins by PET analysis; format: ADME, organism-based; conditions: in vivo; how it was run: as §1
Kidney = test: Biodistribution in Sprague-Dawley rat kidney at 27.4 to 48.1 MBq after 1 to 40 mins by gamma counting analysis; format: ADME, organism-based; conditions: in vivo; how it was run: as §2
[21] = biological target: Metabotropic glutamate receptor 5 (Homo sapiens) (UniProt P41594); test: Agonist activity at mGlu5a receptor (unknown origin) expressed in CHO cells assessed as induction of inositol phosphate accumulation at 10 uM after 45 mins by liquid scintillation counting analysis relative to control; format: functional, cell-based
Sequence of Metabotropic glutamate receptor 5 (Homo sapiens) (P41594 21-1212 limits assumed): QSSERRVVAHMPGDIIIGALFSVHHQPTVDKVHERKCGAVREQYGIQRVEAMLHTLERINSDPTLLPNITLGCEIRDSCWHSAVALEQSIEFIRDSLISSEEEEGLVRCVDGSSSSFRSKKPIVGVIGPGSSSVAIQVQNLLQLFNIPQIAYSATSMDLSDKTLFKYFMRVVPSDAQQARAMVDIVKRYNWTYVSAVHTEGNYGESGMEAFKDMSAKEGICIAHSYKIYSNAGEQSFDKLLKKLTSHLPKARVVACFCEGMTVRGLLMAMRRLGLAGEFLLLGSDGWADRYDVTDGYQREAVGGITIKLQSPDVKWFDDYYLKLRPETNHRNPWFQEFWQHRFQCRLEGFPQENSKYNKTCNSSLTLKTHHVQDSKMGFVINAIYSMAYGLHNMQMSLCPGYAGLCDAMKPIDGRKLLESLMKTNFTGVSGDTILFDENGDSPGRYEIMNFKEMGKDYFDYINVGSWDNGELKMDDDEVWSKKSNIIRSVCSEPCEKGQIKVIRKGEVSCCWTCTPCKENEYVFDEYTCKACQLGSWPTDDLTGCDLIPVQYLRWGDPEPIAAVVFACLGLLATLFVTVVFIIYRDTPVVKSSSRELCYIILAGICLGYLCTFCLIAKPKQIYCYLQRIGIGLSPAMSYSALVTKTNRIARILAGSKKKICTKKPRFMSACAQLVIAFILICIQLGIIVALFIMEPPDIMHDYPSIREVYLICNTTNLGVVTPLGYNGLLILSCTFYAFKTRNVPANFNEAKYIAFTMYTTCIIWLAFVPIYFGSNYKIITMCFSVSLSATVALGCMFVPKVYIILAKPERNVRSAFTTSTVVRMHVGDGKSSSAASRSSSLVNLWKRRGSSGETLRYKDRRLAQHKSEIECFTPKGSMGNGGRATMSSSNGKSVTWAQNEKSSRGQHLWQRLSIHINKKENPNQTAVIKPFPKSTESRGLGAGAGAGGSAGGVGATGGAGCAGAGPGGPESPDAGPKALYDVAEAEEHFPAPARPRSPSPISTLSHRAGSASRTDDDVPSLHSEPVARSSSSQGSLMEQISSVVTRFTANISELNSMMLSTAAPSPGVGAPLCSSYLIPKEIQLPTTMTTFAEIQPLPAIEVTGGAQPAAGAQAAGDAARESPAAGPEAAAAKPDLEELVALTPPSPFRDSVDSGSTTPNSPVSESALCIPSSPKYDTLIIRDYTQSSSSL
How it was run: (§4)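 Stably transfected CHO cells grown to confluency (3–4 days), then labelled overnight with myo-[3H]inositol in glutamine-free medium. Compound at 10 μM, 45 min at 37°C, in Locke's buffer pH 7.4 with 20 mM LiCl. IPs extracted with 0.1 M HCl, separated by anion exchange, counted by liquid scintillation. Result given as % of maximal agonist activity. Duplicates in two experiments on different passages.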

[22] = biological target: Metabotropic glutamate receptor 5 (Homo sapiens) (UniProt P41594); test: Antagonist activity at mGlu5a receptor (unknown origin) expressed in CHO cells assessed as inhibition of glutamate-induced inositol phosphate accumulation at 10 uM after 45 mins by liquid scintillation counting analysis relative to control; format: functional, cell-based
[23] = biological target: Metabotropic glutamate receptor 8 (Homo sapiens) (UniProt O00222); test: Antagonist activity at mGlu8 receptor (unknown origin) expressed in CHO cells assessed as inhibition of glutamate-induced inositol phosphate accumulation at 10 uM after 45 mins by liquid scintillation counting analysis relative to control; format: functional, cell-based
Sequence of Metabotropic glutamate receptor 8 (Homo sapiens) (O00222 whole entry): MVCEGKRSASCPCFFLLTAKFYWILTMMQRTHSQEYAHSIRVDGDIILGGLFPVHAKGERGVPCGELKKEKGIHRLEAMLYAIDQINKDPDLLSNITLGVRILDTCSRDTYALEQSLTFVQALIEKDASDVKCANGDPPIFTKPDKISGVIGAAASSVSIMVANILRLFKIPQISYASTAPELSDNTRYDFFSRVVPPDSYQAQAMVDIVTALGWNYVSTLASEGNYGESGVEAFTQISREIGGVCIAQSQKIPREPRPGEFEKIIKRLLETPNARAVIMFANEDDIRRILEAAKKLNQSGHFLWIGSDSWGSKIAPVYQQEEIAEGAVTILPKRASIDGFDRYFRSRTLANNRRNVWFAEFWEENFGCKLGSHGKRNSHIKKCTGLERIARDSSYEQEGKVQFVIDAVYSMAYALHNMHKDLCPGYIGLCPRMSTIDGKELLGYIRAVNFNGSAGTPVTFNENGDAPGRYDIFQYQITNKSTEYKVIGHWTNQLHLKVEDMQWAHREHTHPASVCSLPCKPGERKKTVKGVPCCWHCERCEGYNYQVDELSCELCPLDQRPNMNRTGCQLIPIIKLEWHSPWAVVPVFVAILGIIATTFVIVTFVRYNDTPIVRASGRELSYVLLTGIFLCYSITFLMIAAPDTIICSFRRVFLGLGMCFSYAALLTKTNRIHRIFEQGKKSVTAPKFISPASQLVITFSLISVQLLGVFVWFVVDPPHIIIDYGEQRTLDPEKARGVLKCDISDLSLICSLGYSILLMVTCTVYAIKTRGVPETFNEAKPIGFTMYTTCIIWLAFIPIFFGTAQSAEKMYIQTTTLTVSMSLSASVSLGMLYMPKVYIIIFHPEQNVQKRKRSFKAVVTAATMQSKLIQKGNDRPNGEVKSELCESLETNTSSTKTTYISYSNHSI

[24] = biological target: Metabotropic glutamate receptor 8 (Homo sapiens) (UniProt O00222); test: Agonist activity at mGlu8 receptor (unknown origin) expressed in CHO cells assessed as induction of inositol phosphate accumulation at 10 uM after 45 mins by liquid scintillation counting analysis relative to control; format: functional, cell-based; how it was run: as §4

[11CH3]Oc1cc(NC(=O)c2ccccn2)ccc1Cl
Drug uptake (Thalamus [1]): Not Active | Drug uptake (Striatum [2]): Not Active | Drug uptake (Brain): < 1 % ID/g | remaining at 50 min [3]: 10% | remaining at 5 min [4]: 30% | Drug uptake (Cerebellum [5]): Active | Drug uptake (Blood): < 1 % ID/g | Drug uptake (Muscle tissue): < 1 % ID/g | Drug uptake (Hippocampus [6]): Active | Drug uptake [7]: Active | Drug uptake (Striatum [8]): Active | Drug uptake (Striatum [9]): Active | Drug uptake [10]: Not Active | Drug uptake (Hippocampus [11]): Active | Drug uptake (Liver): > 1 % ID/g | Drug uptake [12]: Active | Drug uptake (Cerebellum [13]): Not Active | Drug uptake (Hippocampus [14]): Not Active | Drug uptake (Thalamus [15]): Active | Drug uptake (Hippocampus [16]): Active | Drug uptake (Striatum [17]): Active | Drug uptake (Lung): < 1 % ID/g | logD [18]: 3.09 | Drug uptake (Cerebellum [19]): Active | Drug uptake (Heart): < 1 % ID/g | Drug uptake [20]: Active | Drug uptake (Kidney): > 1 % ID/g

COc1cc(NC(=O)c2ccccn2)ccc1Cl
Activity [21]: -15% | inhibition [22]: 51% | inhibition [23]: -5% | Activity [24]: 13%
